Results: ChEMBL document CHEMBL3232894, “Discovery of AMG 925, a FLT3 and CDK4 dual kinase inhibitor with preferential affinity for the activated state of FLT3” (J Med Chem, 2014)

Legend:
[1] = target: Cyclin-dependent kinase 4/cyclin D1 (Homo sapiens, UniProt P11802); experiment: Inhibition of CDK4/cyclin D1 (unknown origin) using Rb as substrate after 60 mins by scintillation counting analysis in presence of [r-33P]ATP; assay type: protein-complex assay
[2] = target: Cyclin-dependent kinase 1/cyclin B1 (Homo sapiens, UniProt P06493); experiment: Inhibition of CDK1/cyclin B (unknown origin) using histone H1 as substrate after 60 mins by scintillation counting analysis in presence of [r-33P]ATP; assay type: protein-complex assay
[3] = target: T1, Receptor-type tyrosine-protein kinase FLT3 (Homo sapiens, UniProt P36888); experiment: Inhibition of GST-fused human FLT3 cytoplasmic domain (amino acids 564 to 993) using Ulight-JAK1 as substrate after 1 hr by TR-FRET assay
T1 sequence (P36888 whole entry): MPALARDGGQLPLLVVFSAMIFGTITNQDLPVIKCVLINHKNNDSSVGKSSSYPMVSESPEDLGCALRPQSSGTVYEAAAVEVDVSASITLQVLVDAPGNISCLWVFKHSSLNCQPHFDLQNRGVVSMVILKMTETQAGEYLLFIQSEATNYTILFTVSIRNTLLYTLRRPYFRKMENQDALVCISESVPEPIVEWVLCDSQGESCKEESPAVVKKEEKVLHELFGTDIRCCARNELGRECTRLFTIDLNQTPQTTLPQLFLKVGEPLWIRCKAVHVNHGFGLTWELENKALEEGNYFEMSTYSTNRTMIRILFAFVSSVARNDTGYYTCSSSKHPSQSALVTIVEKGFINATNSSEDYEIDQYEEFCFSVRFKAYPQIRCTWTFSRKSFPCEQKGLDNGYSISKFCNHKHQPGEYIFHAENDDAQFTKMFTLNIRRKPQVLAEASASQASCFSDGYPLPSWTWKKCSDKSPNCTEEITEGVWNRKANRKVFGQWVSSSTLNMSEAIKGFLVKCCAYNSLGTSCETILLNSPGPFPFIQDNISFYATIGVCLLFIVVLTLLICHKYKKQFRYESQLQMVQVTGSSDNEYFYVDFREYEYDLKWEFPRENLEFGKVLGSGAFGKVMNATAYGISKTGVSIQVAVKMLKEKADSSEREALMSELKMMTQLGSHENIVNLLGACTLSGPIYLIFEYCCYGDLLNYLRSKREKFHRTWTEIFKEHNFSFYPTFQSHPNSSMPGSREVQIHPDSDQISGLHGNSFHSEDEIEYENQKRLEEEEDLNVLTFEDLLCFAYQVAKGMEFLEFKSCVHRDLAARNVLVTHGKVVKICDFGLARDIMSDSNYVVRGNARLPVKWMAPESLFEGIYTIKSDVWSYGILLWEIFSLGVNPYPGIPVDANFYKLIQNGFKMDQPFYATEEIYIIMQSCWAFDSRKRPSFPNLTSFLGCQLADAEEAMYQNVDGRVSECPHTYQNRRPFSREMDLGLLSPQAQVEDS

[4] = Antiproliferative activity against Rb-negative human MDA-MB-436 cells assessed as incorporation of [3H]thymidine into DNA after 72 hrs by beta-plate counting analysis; assay type: functional
[5] = target: CYP3A4 (Homo sapiens, UniProt P08684); experiment: Inhibition of CYP3A4 (unknown origin) at 3 uM; assay type: ADME
[6] = tested on: COLO 205; experiment: Antiproliferative activity against Rb-positive human COLO205 cells assessed as incorporation of [14C]thymidine into DNA after 72 hrs by beta-plate counting analysis
[7] = tested on: MOLM-13; experiment: Antiproliferative activity against human MOLM13 cells harboring FLT3 ITD mutant assessed as incorporation of [3H]thymidine into DNA after 72 hrs by beta-plate counting analysis; assay type: functional, cell-based
[8] = target: Cytochrome P450 3A4 (Homo sapiens, UniProt P08684); experiment: Inhibition of CYP3A4 (unknown origin); assay type: ADME
[9] = Clearance in iv dosed rat; assay type: ADME, organism-based; settings: in vivo
In short: (§1)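 Intravenous and oral (gavage, solution) PK in rat, dog and cynomolgus monkey. The rat vehicle for both routes was water/acetate/tween at pH 4, 96/3/1 (v/v/v). Dog and monkey iv doses used 40% PG aqueous solution at pH 2, and their oral doses used 20% captisol aqueous solution.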

[10] = Oral bioavailability in rat; assay type: ADME, organism-based; settings: in vivo; in short: as §1
[11] = Drug uptake in CrTac:NCR-Foxn1nu (NCR) nude mouse at 150 mg/kg, po after 3 hrs; assay type: ADME, organism-based; set-up: dose 150 mg/kg, route oral; settings: in vivo, read-out: Drug uptake
In short: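 Total plasma drug concentration in mouse PK studies, taken 3 h after a 150 mg/kg oral dose.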

[12] = tested on: U-937; experiment: Antiproliferative activity against human U937 cells assessed as incorporation of [3H]thymidine into DNA after 72 hrs by beta-plate counting analysis
[13] = tested on: U-937; experiment: Induction of apoptosis in human U937 cells harboring wild type FLT3 at 1 uM after 48 hrs by Annexin V/Sytox Green staining based flow cytometry; assay type: functional
In short: (§2)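 MOLM13, sorafenib-resistant MOLM13 and U937 cells were each exposed to compound at 1 μM for 48 h. Cells were then stained with Annexin V/Sytox Green and analysed by flow cytometry. Readout is apoptotic cells as a percentage of all cells analysed.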

[14] = tested on: MOLM-13; experiment: Induction of apoptosis in human MOLM13 cells harboring FLT3 ITD mutant at 1 uM after 48 hrs by Annexin V/Sytox Green staining based flow cytometry; assay type: functional; in short: as §2
[15] = tested on: MOLM-13; experiment: Induction of apoptosis in sorafenib-resistant human MOLM13 cells harboring FLT3 ITD+D835Y mutant at 1 uM after 48 hrs by Annexin V/Sytox Green staining based flow cytometry; assay type: functional; in short: as §2
[16] = tested on: MOLM-13; experiment: cells; settings: Homo sapiens

Sequence of Cyclin-dependent kinase 1/cyclin B1 (P06493 whole entry, the tested form may be a part): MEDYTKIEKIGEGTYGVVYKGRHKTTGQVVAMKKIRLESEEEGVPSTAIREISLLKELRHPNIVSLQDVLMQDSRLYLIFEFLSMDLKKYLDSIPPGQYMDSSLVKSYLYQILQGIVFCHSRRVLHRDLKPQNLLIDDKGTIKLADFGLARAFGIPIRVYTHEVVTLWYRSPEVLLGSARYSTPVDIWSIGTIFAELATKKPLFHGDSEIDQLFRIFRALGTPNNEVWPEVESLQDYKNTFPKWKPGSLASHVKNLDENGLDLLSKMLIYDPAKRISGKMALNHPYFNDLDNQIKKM
Sequence of Cyclin-dependent kinase 1/cyclin B1 (P14635 whole entry, further chain, the tested form may be a part): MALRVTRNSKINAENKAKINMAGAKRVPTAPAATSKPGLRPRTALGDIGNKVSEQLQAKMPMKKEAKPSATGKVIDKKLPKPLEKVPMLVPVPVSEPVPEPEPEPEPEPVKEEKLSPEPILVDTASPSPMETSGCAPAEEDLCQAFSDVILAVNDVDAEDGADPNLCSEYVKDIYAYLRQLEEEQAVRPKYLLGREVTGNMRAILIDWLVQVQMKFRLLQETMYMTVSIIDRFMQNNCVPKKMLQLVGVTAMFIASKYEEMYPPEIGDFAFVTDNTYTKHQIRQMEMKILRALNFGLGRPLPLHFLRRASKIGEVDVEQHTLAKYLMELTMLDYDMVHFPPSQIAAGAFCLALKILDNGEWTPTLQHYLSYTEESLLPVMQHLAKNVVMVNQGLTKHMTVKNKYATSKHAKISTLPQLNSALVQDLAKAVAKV
Sequence of CYP3A4 (P08684 whole entry): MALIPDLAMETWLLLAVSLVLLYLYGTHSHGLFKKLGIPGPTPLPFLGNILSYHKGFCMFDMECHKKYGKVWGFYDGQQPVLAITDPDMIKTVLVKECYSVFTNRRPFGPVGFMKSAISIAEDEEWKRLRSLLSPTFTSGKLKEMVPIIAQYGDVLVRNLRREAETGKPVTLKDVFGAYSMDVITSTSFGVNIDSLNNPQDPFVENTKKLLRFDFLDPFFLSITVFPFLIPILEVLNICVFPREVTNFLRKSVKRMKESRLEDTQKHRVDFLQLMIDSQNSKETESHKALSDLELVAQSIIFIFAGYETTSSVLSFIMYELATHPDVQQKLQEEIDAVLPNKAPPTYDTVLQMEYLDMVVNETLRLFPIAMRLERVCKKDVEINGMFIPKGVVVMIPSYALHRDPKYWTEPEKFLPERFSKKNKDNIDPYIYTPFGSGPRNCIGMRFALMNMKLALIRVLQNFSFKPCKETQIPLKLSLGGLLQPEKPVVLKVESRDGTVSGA
Sequence of Cytochrome P450 3A4 (P08684 whole entry): as above
Sequence of Cyclin-dependent kinase 4/cyclin D1 (P11802 whole entry): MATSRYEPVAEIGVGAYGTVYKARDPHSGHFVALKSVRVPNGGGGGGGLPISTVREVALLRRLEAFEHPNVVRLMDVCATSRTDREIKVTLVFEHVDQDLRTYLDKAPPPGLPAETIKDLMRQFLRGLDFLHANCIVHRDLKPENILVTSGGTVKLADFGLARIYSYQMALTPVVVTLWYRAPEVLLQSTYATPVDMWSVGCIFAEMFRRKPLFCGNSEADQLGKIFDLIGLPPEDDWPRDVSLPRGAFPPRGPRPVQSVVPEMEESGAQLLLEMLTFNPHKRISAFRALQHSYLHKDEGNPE
Sequence of Cyclin-dependent kinase 4/cyclin D1 (P24385 whole entry, further chain): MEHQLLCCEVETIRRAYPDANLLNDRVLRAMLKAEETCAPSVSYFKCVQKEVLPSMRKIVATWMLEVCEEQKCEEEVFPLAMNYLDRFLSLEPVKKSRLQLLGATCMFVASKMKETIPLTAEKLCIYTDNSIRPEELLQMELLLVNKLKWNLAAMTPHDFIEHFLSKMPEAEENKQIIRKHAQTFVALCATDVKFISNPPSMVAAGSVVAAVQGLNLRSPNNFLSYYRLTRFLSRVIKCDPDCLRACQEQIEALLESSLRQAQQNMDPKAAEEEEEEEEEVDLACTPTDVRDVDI

IC50 [1] [nM]	IC50 [2] [nM]	IC50 [3] [nM]	inhibition at 3 µM [5] [%]	IC50 [6] [nM]	IC50 [7] [nM]	IC50 [8] [nM]	clearance [9] [mL/min/kg]	bioavailability [10] [%]	concentration at 3 h [11] [µM]	IC50 [12] [nM]	IC50 [16] [nM]	Structure (SMILES)	IC50 [4] [nM]	Activity [13] [%]	Activity [14] [%]	Activity [15] [%]
1	5200	2	46	55	–	–	–	–	–	–	–	CC1CCC(n2c3cnccc3c3cnc(Nc4ccc(N5CCNCC5)cn4)nc32)CC1 (mixture of isomers)	1020	–	–	–
4	1630	5	–	38	32	–	9	38	11.6	–	–	C[C@H]1CC[C@H](n2c3cnccc3c3cnc(Nc4ccc(N5CCC6(CC5)CCS(=O)(=O)C6)nn4)nc32)CC1	10000	–	–	–
3	7560	11	< 10	52	21	> 10000	35	–	–	–	–	Fc1nccc2c3cnc(Nc4ccc(N5CCNCC5)cn4)nc3n(C3CCCC3)c12	2610	–	–	–
13	1060	0.6	–	44	4	–	15.2	65	–	–	–	COc1nc(Nc2ncc3c4ccncc4n([C@H]4CC[C@H](C)CC4)c3n2)ccc1N1CCC2(CCC(=O)N2)CC1	7500	–	–	–
3	2960	3	90	33	10	–	–	–	–	–	–	CC1(C)CCCC(n2c3cnccc3c3cnc(Nc4ccc(N5CCNCC5)cn4)nc32)C1 (configuration not stated)	1620	–	–	–
3	1050	8	–	31	37	–	2	22	10.9	–	–	C[C@H]1CC[C@H](n2c3cnccc3c3cnc(Nc4ccc(N5CCN(C(=O)CO)CC5)nn4)nc32)CC1	1190	–	–	–
9	3970	8	–	19	30	–	3.33	23	–	–	–	CS(=O)(=O)CC1CCN(c2ccc(Nc3ncc4c5ccncc5n([C@H]5CC[C@H](C)CC5)c4n3)nn2)CC1	10000	–	–	–
51	4780	95	< 10	51	–	> 10000	93.3	–	–	–	–	c1cc2c3cnc(Nc4ccc(N5CCNCC5)cn4)nc3n(C3CCCC3)c2nn1	7050	–	–	–
1	2910	17	51	28	35	9500	–	–	–	–	–	CC1(C)CCC(n2c3cnccc3c3cnc(Nc4ccc(N5CCNCC5)cn4)nc32)CC1	2010	–	–	–
5	6530	2	82	32	–	–	–	–	–	–	–	c1cc2c3cnc(Nc4ccc(N5CCNCC5)cn4)nc3n(C3CCCCC3)c2cn1	540	–	–	–
3	1770	3	–	31	21	–	21.7	48	14.7	–	–	C[C@H]1CC[C@H](n2c3cnccc3c3cnc(Nc4ccc(N5CCC6(CCC(=O)N6)CC5)cn4)nc32)CC1	7230	–	–	–

More lines, now with the values behind:

Structure (SMILES)	IC50 [1] [nM]	IC50 [2] [nM]	IC50 [3] [nM]	inhibition at 3 µM [5] [%]	IC50 [6] [nM]	IC50 [7] [nM]	IC50 [8] [nM]	clearance [9] [mL/min/kg]	bioavailability [10] [%]	concentration at 3 h [11] [µM]	IC50 [12] [nM]	IC50 [16] [nM]	IC50 [4] [nM]	Activity [13] [%]	Activity [14] [%]	Activity [15] [%]
Cc1nccc2c3cnc(Nc4ccc(N5CCNCC5)cn4)nc3n(C3CCCC3)c12	20	2260	22	< 10	280	5	> 10000	–	–	–	–	–	3420	–	–	–
C[C@H]1CC[C@H](n2c3cnccc3c3cnc(Nc4ccc(N5CCNCC5)nn4)nc32)CC1	2	1530	6	–	22	13	–	5.83	11	–	–	–	1010	–	–	–
C[C@@H](CO)n1c2cnccc2c2cnc(Nc3ccc(N4CCNCC4)cn3)nc21	40	12800	43	17	1240	–	> 10000	–	–	–	–	–	30000	–	–	–
CN(C)C1CCN(c2ccc(Nc3ncc4c5ccncc5n([C@H]5CC[C@H](C)CC5)c4n3)nc2)CC1	2	3290	2	–	10	10	–	35	44	–	–	–	1250	–	–	–
CC(=O)c1c(C)c2cnc(Nc3ccc(N4CCNCC4)cn3)nc2n(C2CCCC2)c1=O [PALBOCICLIB]	–	–	–	–	36	96	–	–	–	–	140	96	–	9.09	16.95	8.35
O[C@H]1CC[C@H](n2c3cnccc3c3cnc(Nc4ccc(N5CCNCC5)cn4)nc32)CC1	3	3410	5	70	66	25	–	–	–	–	–	–	2610	–	–	–
C[C@H]1CC[C@H](n2c3cnccc3c3cnc(Nc4ccc(N5CCNCC5)cn4)nc32)CC1	7	2660	2	20	20	13	> 10000	–	–	–	–	–	1210	–	–	–
C[C@H]1CC[C@H](n2c3cnccc3c3cnc(Nc4ccc(N5CCC(N)CC5)cn4)nc32)CC1	2	410	1	–	5	8	–	–	–	–	–	–	1200	–	–	–
c1cc2c3cnc(Nc4ccc(N5CCNCC5)cn4)nc3n(C3CCCC3)c2cn1	3	3000	14	90	25	5	550	16.3	9.4	–	–	–	1760	–	–	–
C[C@H]1CC[C@H](n2c3cnccc3c3cnc(Nc4ccc(N5CCNCC5)nc4)nc32)CC1	3	24	0.3	–	7	5	–	–	–	–	–	–	38	–	–	–
CNC(=O)c1cc(Oc2ccc(NC(=O)Nc3ccc(Cl)c(C(F)(F)F)c3)cc2)ccn1 [SORAFENIB]	–	–	–	–	> 3000	5	–	–	–	–	> 3000	> 3000	–	8.76	84.6	5.16
O=c1[nH]ccc2c3cnc(Nc4ccc(N5CCNCC5)cn4)nc3n(C3CCCC3)c12	5	10000	17	18	120	5	–	–	–	–	–	–	2100	–	–	–
N#Cc1nccc2c3cnc(Nc4ccc(N5CCNCC5)cn4)nc3n(C3CCCC3)c12	27	30000	46	–	350	62	–	–	–	–	–	–	1380	–	–	–
